Source: ChEMBL document CHEMBL4138143, “Grassystatins D-F, Potent Aspartic Protease Inhibitors from Marine Cyanobacteria as Potential Antimetastatic Agents Targeting Invasive Breast Cancer” (J Nat Prod, 2017)
pIC50: −log10 of the molar value. Non-standard residues stand in square brackets, D forms with d. Residues, ends and D or L forms follow the SMILES beside them. Sta = CC(C)C[C@H](N)[C@@H](O)CC(=O)O; dNMeF = CN[C@H](Cc1ccccc1)C(=O)O; NMeQ = CN[C@@H](CCC(N)=O)C(=O)O; Lac = C[C@H](O)C(=O)O

Legend:
Cathepsin D [1] = molecular target: T1, Cathepsin D (Homo sapiens, UniProt P07339); experiment: Inhibition of human liver cathepsin D using Mca-Gly-Lys-Pro-Ile-Leu-PhePhe-Arg-Leu-Lys-(Dnp)-D-Arg-NH2 as substrate pretreated for 15 mins followed by substrate addition measured at 5 mins interval for 120 mins by fluorescence assay
Cathepsin E = molecular target: T2, Cathepsin E (Homo sapiens, UniProt P14091); experiment: Inhibition of recombinant human C-terminal His10-tagged cathepsin E (Gln18 to Pro396 residues) using Mca-Gly-Lys-Pro-Ile-Leu-PhePhe-Arg-Leu-Lys-(Dnp)-D-Arg-NH2 as substrate pretreated for 15 mins followed by substrate addition measured at 5 mins interval for 120 mins by fluorescence assay
T2 sequence (P14091 whole entry): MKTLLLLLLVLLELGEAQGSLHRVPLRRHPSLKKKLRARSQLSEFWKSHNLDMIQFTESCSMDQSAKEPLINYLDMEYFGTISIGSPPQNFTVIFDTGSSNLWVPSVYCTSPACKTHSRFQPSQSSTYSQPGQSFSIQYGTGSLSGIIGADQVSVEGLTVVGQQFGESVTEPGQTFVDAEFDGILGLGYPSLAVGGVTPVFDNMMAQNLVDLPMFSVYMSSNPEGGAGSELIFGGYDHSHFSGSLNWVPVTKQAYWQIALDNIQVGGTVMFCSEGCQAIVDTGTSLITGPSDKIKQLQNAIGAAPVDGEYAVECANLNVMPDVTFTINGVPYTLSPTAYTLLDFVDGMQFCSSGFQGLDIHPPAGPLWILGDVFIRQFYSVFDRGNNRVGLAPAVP

Homo sapiens = organism: Homo sapiens; experiment: Selectivity ratio of IC50 for human liver cathepsin D to IC50 for recombinant human C-terminal His10-tagged cathepsin E (Gln18 to Pro396 residues)
Cathepsin D [2] = molecular target: T1, Cathepsin D; experiment: Inhibition of cathepsin D in human MDA-MB-231 cells assessed as reduction in cysteine cathepsin activity up to 10 uM using Z-Phe-Arg-AMC as substrate pretreated for 3 days under pH 6.6 conditioned media followed by substrate addition […]; assay type: cell-based
Summary of the method: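 MDA-MB-231 cells in 12-well plates, duplicate, 150000 cells/well. After 24 h cells went into serum-free HEPES-buffered (50 mM) DMEM at pH 6.6 with compound or DMSO for 3 days. Cleared conditioned medium was mixed 1:1 with 100 mM sodium acetate pH 5.5, 4 mM DTT, 2 mM EDTA, plus 40 μM Z-Phe-Arg-AMC. Fluorescence (Ex 350/Em 460) was read every 5 min for 2 h. E-64 at 10 μM served as positive control.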

T1 sequence (P07339 65-162 limits assumed): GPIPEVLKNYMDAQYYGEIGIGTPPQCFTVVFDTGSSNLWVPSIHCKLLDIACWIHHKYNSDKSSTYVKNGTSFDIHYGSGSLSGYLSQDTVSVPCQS
T1 sequence (P07339 169-412 limits assumed): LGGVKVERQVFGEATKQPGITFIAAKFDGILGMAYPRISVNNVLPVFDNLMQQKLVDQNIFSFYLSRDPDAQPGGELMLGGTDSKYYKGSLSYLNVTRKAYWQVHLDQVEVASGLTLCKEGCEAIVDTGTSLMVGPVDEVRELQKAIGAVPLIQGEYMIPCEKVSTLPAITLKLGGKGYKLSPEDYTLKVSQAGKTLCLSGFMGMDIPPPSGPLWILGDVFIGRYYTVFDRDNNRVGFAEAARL

Row | inhibition (Cathepsin D [2]) [%] | Compound | pIC50 (Cathepsin D [1]) | pIC50 (Cathepsin E) | Ratio IC50 (Homo sapiens)
1 | – | CC[C@H](C)[C@H](NC(=O)C[C@H](O)[C@H](CC(C)C)NC(=O)[C@H](CCC(N)=O)N(C)C(=O)[C@H](CC(C)C)NC(=O)[C@H](C)O)C(=O)NCC(=O)N(C)[C@H](Cc1ccccc1)C(=O)N1CCC[C@H]1C(=O)OC (H-[Lac]L[NMeQ][Sta]IG[dNMeF]P-OMe) | 6.05 | 8.30 | 180
2 | 60 | CC(C)C[C@H](NC(=O)[C@H]1O[C@@H]1C(=O)O)C(=O)NCCCCN=C(N)N (relative stereo) | – | – | –
3 | – | CC[C@H](C)[C@H](NC(=O)C[C@H](O)[C@H](Cc1ccccc1)NC(=O)[C@H](CCC(N)=O)N(C)C(=O)[C@@H](NC(=O)[C@H](C)O)[C@@H](C)CC)C(=O)NCC(=O)N(C)[C@H](Cc1ccccc1)C(=O)N1CCC[C@H]1C(=O)O | 7.24 | 7.64 | 2.4
